Test [1] has as its target T1, Fibroblast growth factor receptor 1 (Homo sapiens, UniProt P11362). Description: Inhibition of FGFR1 using poly(Glu-Tyr)4:1 as substrate after 60 mins by ELISA.
Target sequence in this assay (P11362 whole entry): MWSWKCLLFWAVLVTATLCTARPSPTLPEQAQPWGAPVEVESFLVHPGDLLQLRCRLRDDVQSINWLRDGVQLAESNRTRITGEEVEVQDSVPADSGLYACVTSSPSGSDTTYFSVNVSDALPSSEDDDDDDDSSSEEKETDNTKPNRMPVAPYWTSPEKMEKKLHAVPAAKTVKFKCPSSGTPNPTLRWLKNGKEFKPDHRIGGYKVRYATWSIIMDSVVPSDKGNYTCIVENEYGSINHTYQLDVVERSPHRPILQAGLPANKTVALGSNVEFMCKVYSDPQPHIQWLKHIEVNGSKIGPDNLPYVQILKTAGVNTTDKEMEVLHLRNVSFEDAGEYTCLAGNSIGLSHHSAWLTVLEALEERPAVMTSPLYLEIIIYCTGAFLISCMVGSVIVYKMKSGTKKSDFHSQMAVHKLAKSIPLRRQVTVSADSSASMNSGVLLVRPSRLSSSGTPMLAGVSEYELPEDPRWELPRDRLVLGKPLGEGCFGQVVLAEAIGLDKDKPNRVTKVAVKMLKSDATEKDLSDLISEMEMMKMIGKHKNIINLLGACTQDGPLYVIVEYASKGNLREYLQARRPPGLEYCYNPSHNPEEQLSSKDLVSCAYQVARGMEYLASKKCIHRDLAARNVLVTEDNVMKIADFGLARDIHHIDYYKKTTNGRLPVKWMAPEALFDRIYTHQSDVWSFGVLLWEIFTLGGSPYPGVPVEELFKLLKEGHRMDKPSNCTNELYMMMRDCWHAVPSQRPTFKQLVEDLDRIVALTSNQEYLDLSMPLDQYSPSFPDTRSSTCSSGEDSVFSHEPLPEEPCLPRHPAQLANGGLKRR
A further test concerns WI-38. Kind of test: Antiproliferative activity against human WI38 cells expressing FGFR after 72 hrs by SRB assay. In kind it is cell-based. The settings on record: WI-38, 72 h. In outline:
(§1)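 Cells seeded and grown 24 h, then exposed to increasing compound concentrations for 72 h without medium change. Fixed with cold 10% TCA 1 h at 4 °C, stained 15 min with 4 mg/mL SRB in 1% acetic acid, rinsed, dye dissolved in 10 mM Tris base, A515 read. Inhibition = (1 − A515treated/A515control)×100; IC50 by Logit method from at least three independent tests.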

Another test deals with T-24. Description: Antiproliferative activity against human T24 cells expressing FGFR after 72 hrs by SRB assay. The settings on record: T-24, 72 h. In kind it is functional, cell-based. In outline: as §1
In the next test the test system is BXPC-3. Description: Antiproliferative activity against human BxPC3 cells expressing FGFR after 72 hrs by SRB assay. In kind it is functional, cell-based. Conditions: BXPC-3, 72 h. Summed up:
as §1

In test [2] the target is T1, Fibroblast growth factor receptor 1. Kind of test: Inhibition of FGFR1 in human BxPC3 cells assessed as reduction of Akt phosphorylation at 10 uM after 12 hrs by Western blot analysis. In kind it is cell-based. Conditions: BXPC-3. Summed up: (§2)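 BxPC3 cells plated at 3 × 10^5 per well, serum-starved 24 h, then treated 12 h with compound (1.25, 2.5, 5, 10 μM). Whole-cell lysates run on 10% SDS-PAGE and immunoblotted for phospho-FGFR1 (Tyr653/654), phospho-Erk1/2 (T202/Y204), phospho-Akt and totals, with GAPDH loading control.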
Target sequence in this assay (P11362 22-822 limits assumed): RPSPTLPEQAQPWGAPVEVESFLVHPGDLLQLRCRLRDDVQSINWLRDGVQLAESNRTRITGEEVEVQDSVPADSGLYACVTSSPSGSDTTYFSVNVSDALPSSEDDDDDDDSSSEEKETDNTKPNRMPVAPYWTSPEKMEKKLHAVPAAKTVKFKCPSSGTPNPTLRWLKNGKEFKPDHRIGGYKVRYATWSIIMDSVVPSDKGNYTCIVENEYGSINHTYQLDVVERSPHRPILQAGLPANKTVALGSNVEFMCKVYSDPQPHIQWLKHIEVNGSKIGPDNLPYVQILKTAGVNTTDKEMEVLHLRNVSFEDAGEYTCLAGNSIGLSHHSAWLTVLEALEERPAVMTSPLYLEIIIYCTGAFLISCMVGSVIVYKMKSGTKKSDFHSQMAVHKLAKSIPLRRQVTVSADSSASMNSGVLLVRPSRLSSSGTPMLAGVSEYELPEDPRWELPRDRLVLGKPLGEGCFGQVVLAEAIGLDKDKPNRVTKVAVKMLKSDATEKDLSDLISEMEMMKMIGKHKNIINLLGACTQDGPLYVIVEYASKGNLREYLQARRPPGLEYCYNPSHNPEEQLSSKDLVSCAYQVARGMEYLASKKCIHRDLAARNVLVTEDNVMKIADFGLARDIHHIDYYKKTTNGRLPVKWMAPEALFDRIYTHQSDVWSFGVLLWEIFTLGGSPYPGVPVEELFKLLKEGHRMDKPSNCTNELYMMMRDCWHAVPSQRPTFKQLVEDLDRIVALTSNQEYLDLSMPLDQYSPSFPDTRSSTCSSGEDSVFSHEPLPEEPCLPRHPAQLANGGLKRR

Test [3] shares this target. Kind of test: Inhibition of b-FGF-induced FGFR1 phosphorylation in human BxPC3 cells at 10 uM after 12 hrs by Western blot analysis relative to control. In kind it is cell-based. Conditions: BXPC-3. Summed up: as §2
Target sequence in this assay (P11362 22-822 limits assumed): as above
Test [4] shares this target. Description: Inhibition of FGFR1 in human BxPC3 cells assessed as reduction of Erk1/2 phosphorylation at 10 uM after 12 hrs by Western blot analysis. The class given is cell-based. The settings on record: BXPC-3. In outline:
as §2
Target sequence in this assay (P11362 22-822 limits assumed): as above

For test [5] the target is unchanged. Description: Inhibition of b-FGF-induced FGFR1 phosphorylation in human BxPC3 cells after 12 hrs by Western blot analysis. In kind it is cell-based. The settings on record: BXPC-3. Summed up:
as §2
Target sequence in this assay (P11362 22-822 limits assumed): as above

Test [6] has the same target. Kind of test: Inhibition of b-FGF-induced FGFR1 phosphorylation in human BxPC3 cells at 1.25 uM after 12 hrs by Western blot analysis. The settings on record: BXPC-3. The class given is cell-based. Summed up:
as §2
Target sequence in this assay (P11362 22-822 limits assumed): as above

The next test deals with Calf thymus DNA. Kind of test: Binding affinity to calf thymus DNA at 20 uM by circular dichroism assay. Conditions: Bos taurus. In kind it is nucleic-acid assay.
For test [7], the target named is T1, Fibroblast growth factor receptor 1. Kind of test: Inhibition of FGFR1 in human BxPC3 cells assessed as reduction of Erk1/2 phosphorylation after 12 hrs by Western blot analysis. The class given is cell-based. The settings on record: BXPC-3. In outline: as §2
Target sequence in this assay (P11362 22-822 limits assumed): as above

The structures appear in SMILES notation. The source made the active and inactive calls. The rule behind the calls is not given here. A value given as a limit tells only on which side of the number the result lay.

This passage reports IC50, inhibition and Activity results from ChEMBL document CHEMBL1781995, “Acenaphtho[1,2-b]pyrrole-based selective fibroblast growth factor receptors 1 (FGFR1) inhibitors: design, synthesis, and biological activity” (J Med Chem, 2011).

Regarding `N#CC1=C2C(=NC1=O)c1cccc3c(SCCO)ccc2c13`, the IC50 in [1] is greater than 10 µM.
Consider `CCOC(=O)C1=C2C(=NC1=O)c1cccc3c(SC4CCOC4C)ccc2c13` (configuration not stated), for which the IC50 in [1] is greater than 10 µM.
Take `C=CCSc1ccc2c3c(cccc13)C1=NC(=O)C(C#N)=C12`: the IC50 in test [1] was greater than 10 µM.
Still for that read-out and setting: with `CC(Sc1ccc2c3c(cccc13)C1=NC(=O)C(C#N)=C12)C1(C)CSCO1` (configuration not stated) the figure was 3.6 µM; with `N#CC1=C2C(=NC1=O)c1cccc3c(SCCc4cnccn4)ccc2c13`, greater than 10 µM; with `CCOC(=O)C1=C2C(=NC1=O)c1cccc3c(SCCO)ccc2c13`, 0.32 µM.
Take `CCCSC(=O)COC(=O)C1=C2C(=NC1=O)c1cccc3c(SCCC)ccc2c13`: the IC50 with WI-38 was greater than 100 µM; with T-24, 79.1 µM; with BXPC-3, 56.3 µM; in test [1], greater than 10 µM.
`CCOC(=O)C1=C2C(=NC1=O)c1cccc3c(SC(C)C4(C)CSCO4)ccc2c13` (configuration not stated) had an IC50 in test [1] greater than 10 µM.
For the compound `C=CCSc1ccc2c3c(cccc13)C1=NC(=O)C(C(=O)OCC(=O)OCC(F)(F)C(F)(F)F)=C12`, the IC50 stood at 45.6 µM in the test on WI-38, 86.4 µM in the test on T-24, 38.5 µM in the test on BXPC-3 and 0.424 µM in test [1].
As to `C=CCSc1ccc2c3c(cccc13)C1=NC(=O)C(C(=O)OCC(=O)SCCC)=C12`, the IC50 with WI-38 is greater than 100 µM; in the test on T-24 it was 71.8 µM; in the test with BXPC-3, 13.7 µM; in test [1], 0.577 µM.
Regarding `N#CC1=C2C(=NC1=O)c1cccc3c(SCCN4CCSC4)ccc2c13`, the IC50 in test [1] is greater than 10 µM.
Same read-out and setting: with `CCOC(=O)C1=C2C(=NC1=O)c1cccc3c(SC(C)C)ccc2c13` the figure was greater than 10 µM.
With `C=CCSc1ccc2c3c(cccc13)C1=NC(=O)C(C(=O)OCC)=C12`, the IC50 with WI-38 was found to be 4.6 µM; with T-24 it was 0.7 µM; in the test on BXPC-3 it was 2.5 µM; in test [1], 0.485 µM. In addition, in test [2], the inhibition entry is “inactive”. The inhibition result in test [3], in test [4] and in test [6] was “Active” throughout. Also, the inhibition entry in test [5] is “Dose-dependent effect”.
In the case of `C=CCOC(=O)C1=C2C(=NC1=O)c1cccc3c(SCCC)ccc2c13`, the IC50 in the test with WI-38 is 33.2 µM; in the test on T-24, 13.1 µM; in the test with BXPC-3, 12.9 µM; in test [1], greater than 10 µM. Also, the outcome with Calf thymus DNA was Active.
`CC(C)Sc1ccc2c3c(cccc13)C1=NC(=O)C(C#N)=C12`: the IC50 in test [1] is greater than 10 µM.
Consider `CCCSc1ccc2c3c(cccc13)C1=NC(=O)C(C(=O)OCC(=O)OCC(F)(F)C(F)(F)F)=C12`, for which the IC50 in the test with WI-38 was 58.8 µM; in the test on T-24, greater than 100 µM; in the test on BXPC-3, 54.1 µM; in test [1], greater than 10 µM.
Take `O=C(COC(=O)C1=C2C(=NC1=O)c1cccc3cccc2c13)OCC(F)(F)C(F)(F)F`: the IC50 in the test on WI-38 was 48.3 µM; with T-24, 19 µM; in the test on BXPC-3, 23.3 µM; in [1], 0.077 µM.
For the compound `CCCSC(=O)COC(=O)C1=C2C(=NC1=O)c1cccc3cccc2c13`, the IC50 was 25.2 µM with WI-38, 10.5 µM in the test with T-24, 10.1 µM with BXPC-3 and 0.065 µM in test [1].
`CCCSc1ccc2c3c(cccc13)C1=NC(=O)C(C(=O)OCC)=C12`: the IC50 was 9.6 µM in the test on WI-38, 1.7 µM in the test on T-24, 5.8 µM with BXPC-3 and greater than 10 µM in test [1]. Further, the result in the test on Calf thymus DNA was Active.
On to `CC1OCCC1Sc1ccc2c3c(cccc13)C1=NC(=O)C(C#N)=C12` (configuration not stated), for which the IC50 in [1] is greater than 10 µM.
As to `N#CC1=C2C(=NC1=O)c1cccc3cccc2c13`, the IC50 in the test on WI-38 was 21.7 µM; with T-24 it was 13.3 µM; in the test with BXPC-3, 25 µM; in test [1], 4.5 µM.
As for `C=CCOC(=O)C1=C2C(=NC1=O)c1cccc3c(SCC=C)ccc2c13`, the IC50 worked out at 19.7 µM in the test with WI-38, 6.6 µM in the test with T-24, 2.5 µM with BXPC-3 and 0.216 µM in test [1].
In the case of `C=CCOC(=O)C1=C2C(=NC1=O)c1cccc3cccc2c13`, the inhibition result in test [7] was “Dose-dependent effect”. In addition, the IC50 came out at 20.6 µM in the test with WI-38, 3.9 µM in the test on T-24, 4.8 µM in the test on BXPC-3 and 0.019 µM in [1]. Besides, the inhibition entry in test [2] was “inactive”.
`CCOC(=O)C1=C2C(=NC1=O)c1cccc3c(SCCN4CCSC4)ccc2c13` yielded an IC50 in [1] greater than 10 µM.
On to `CCOC(=O)C1=C2C(=NC1=O)c1cccc3c(SCCc4cnccn4)ccc2c13`, for which, in test [1], the IC50 was 2.1 µM.
In test [1], `CCCSc1ccc2c3c(cccc13)C1=NC(=O)C(C#N)=C12` returned an IC50 greater than 10 µM.
Still for that read-out and setting: with `Cc1c[nH]c(/C=C2\C(=O)Nc3ccccc32)c1CCC(=O)O` the figure was 0.334 µM.
